Active and inactive are the calls of the source. The calls are words filed in the database; no cut-off is given here.
Columns and labels:
Rattus norvegicus [1] = experiment: Anti-allodynic activity in complete freund's adjuvant-induced rat inflammatory pain model assessed as inflammatory mechanical allodynia pretreated at 100 uM intra-cisternally administerd 30 min before CFA injection; format: functional, organism-based
In short: (§1)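 Rats briefly anesthetized (<2 min, 2% isoflurane by mask), given intracisternal 5 μL compound (100 μM) or vehicle (saline + 1% DMSO) 30 min before subcutaneous CFA (25 μL, 2.5 mg/kg) into right vibrissa pad. Static mechanical allodynia tested with 6-g von Frey filament on face every 15 or 30 min over 120 min; allodynic score 0–4 (Vos). n=4–6 rats.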

[2] = molecular target: Protein kinase C gamma type (Homo sapiens) (UniProt P05129); experiment: Inhibition of PKC-gamma (unknown origin) assessed as residual activity at 10 uM
Rattus norvegicus [3] = experiment: Anti-allodynic activity in complete freund's adjuvant-induced rat inflammatory pain model assessed as inflammatory mechanical allodynia pretreated at 0.15 ug intra-cisternally administerd 30 min before CFA injection relative to control; format: functional; conditions: dose 0.15 µg, 0.5 h; in short: as §1
Rattus norvegicus [4] = experiment: Anti-allodynic activity in complete freund's adjuvant-induced rat inflammatory pain model assessed as inflammatory mechanical allodynia pretreated at 100 uM intra-cisternally administerd 30 min before CFA injection measured 120 min after CFA injection relative to control; format: functional; conditions: 0.5 h; in short: as §1
Rattus norvegicus [5] = experiment: Anti-allodynic activity in complete freund's adjuvant-induced rat inflammatory pain model assessed as inflammatory mechanical allodynia pretreated at 0.17 ug intra-cisternally administerd 30 min before CFA injection relative to control; format: functional; conditions: dose 0.17 µg, 0.5 h; in short: as §1
Rattus norvegicus [6] = experiment: Anti-allodynic activity in constriction injury-induced rat neuropathic mechanic allodynia model assessed as inflammatory mechanical allodynia at 0.17 ug intra-cisternally administered on day 14 after injury; format: functional, organism-based; conditions: dose 0.17 µg, in the assay text read “static mechanical allodynia” for “inflammatory mechanical allodynia”
In short: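 Neuropathic model: infraorbital nerve chronic constriction (two loose 4/0 chromic catgut ligatures 1 mm apart, chloral hydrate 400 mg/kg i.p. anesthesia). On day 14, once stable allodynia present, intracisternal 5 μL compound (100 μM) or vehicle (saline + 1% DMSO) under brief isoflurane. Face stimulated with 6-g von Frey filament; allodynic score 0–4; n=5/group; mean ± s.e.m.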

[7] = molecular target: Mitogen-activated protein kinase 14 (Homo sapiens) (UniProt Q16539); experiment: Inhibition of p38alpha MAPK (unknown origin) assessed as residual activity at 10 uM
Mitogen-activated protein kinase 14 (Homo sapiens), sequence (Q16539 whole entry): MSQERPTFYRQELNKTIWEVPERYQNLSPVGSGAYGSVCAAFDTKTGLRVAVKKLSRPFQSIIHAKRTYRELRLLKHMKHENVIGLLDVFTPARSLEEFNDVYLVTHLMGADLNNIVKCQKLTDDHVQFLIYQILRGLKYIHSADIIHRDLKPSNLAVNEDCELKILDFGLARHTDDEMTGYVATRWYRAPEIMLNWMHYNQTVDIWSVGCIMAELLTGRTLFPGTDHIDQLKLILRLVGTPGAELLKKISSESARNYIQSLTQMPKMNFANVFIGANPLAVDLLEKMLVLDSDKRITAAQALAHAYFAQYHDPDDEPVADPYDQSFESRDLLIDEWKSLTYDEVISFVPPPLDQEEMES

Compound | inhibition (Rattus norvegicus [1]) | Activity [2] [%] | other results
COC(=O)c1ccc(-c2cc(Nc3ccccc3)c[nH]c2=O)cc1 | Active | – | –
Cc1ccc(-c2cc(Nc3ccccc3)c[nH]c2=O)cc1 | Active | – | –
O=c1[nH]cc(Nc2ccccc2)cc1-c1cccc2cccnc12 | Active | > 85 | –
O=c1[nH]cc(Nc2ccccc2)cc1-c1ccc(OC(F)(F)F)cc1 | Active | – | –
O=c1[nH]cc(Nc2ccccc2)cc1-c1cncnc1 | Active | > 85 | –
O=c1[nH]cc(Nc2ccccc2)cc1-c1ccccc1[N+](=O)[O-] | Active | – | –
O=c1[nH]cc(Nc2ccccc2)cc1-c1ccccc1 | Active | > 85 | –
NC(=O)c1ccccc1-c1cc(Nc2ccccc2)c[nH]c1=O | Active | – | –
O=c1[nH]cc(Nc2ccccc2)cc1-c1ccccc1Cl | Active | – | –
O=c1[nH]cc(Nc2ccccc2)cc1-c1ccc(F)cc1 | Active | > 85 | –
O=c1[nH]cc(Nc2ccccc2)cc1-c1cccc(Cl)c1 | Active | – | –
O=c1[nH]cc(Nc2ccccc2)cc1-c1ccc(F)cc1F | Active | – | –
O=c1[nH]cc(Nc2ccccc2)cc1-c1cccc2[nH]ccc12 | Active | – | inhibition (INH) (Rattus norvegicus [3]): 98%
O=c1[nH]cc(Nc2ccccc2)cc1-c1ccncc1 | Active | > 85 | inhibition in vivo at 100 µM (Rattus norvegicus [4]): 90%
O=c1[nH]cc(Nc2ccccc2)cc1-c1ccc(O)cc1 | Active | – | –
O=c1[nH]cc(Nc2ccccc2)cc1-c1c[nH]c2ccccc12 | – | > 85 | –
O=c1[nH]cc(Nc2ccccc2)cc1-c1cccc2cnccc12 | – | > 85 | –
CC(=O)c1cccc(-c2cc(Nc3ccccc3)c[nH]c2=O)c1 | Active | – | –
O=c1[nH]cc(Nc2ccccc2)cc1-c1ccnc2ccccc12 | Active | – | –
NC(=O)c1ccc(-c2cc(Nc3ccccc3)c[nH]c2=O)cc1 | Active | – | –
O=c1[nH]cc(Nc2ccccc2)cc1-c1ccc(C(F)(F)F)cc1 | Active | – | –
O=c1[nH]cc(Nc2ccccc2)cc1-c1ccccc1Br | Active | – | inhibition (INH) (Rattus norvegicus [5]): 99%; inhibition (Rattus norvegicus [6]): Active; Activity [7]: 19%
CCOC(=O)c1ccccc1-c1cc(Nc2ccccc2)c[nH]c1=O | Active | – | –
